ERb SRC1 inh – inhibitors of ERβ-SRC1 coactivator interaction, primary screen, biochemical, TR-FRET, ERβ LBD, SRC-1 peptide. Estrogen receptor beta (Homo sapiens), Q92731. TR-FRET ER-beta LBD / SRC1-Cy5 peptide binding; receptor agonist-loaded with 1 µM estradiol. inhibition, % at 25.6 µM. 86,000 compounds, 1.3% hits;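 active means compounds whose percent inhibition of the receptor-coactivator binding signal exceeds about 50% in the single-dose screen, limit read from the data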;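 further: 0% = receptor plus peptide wells without compound and 100% = peptide-only wells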
Target sequence (Q92731 whole entry, looked up, the tested form may be a part): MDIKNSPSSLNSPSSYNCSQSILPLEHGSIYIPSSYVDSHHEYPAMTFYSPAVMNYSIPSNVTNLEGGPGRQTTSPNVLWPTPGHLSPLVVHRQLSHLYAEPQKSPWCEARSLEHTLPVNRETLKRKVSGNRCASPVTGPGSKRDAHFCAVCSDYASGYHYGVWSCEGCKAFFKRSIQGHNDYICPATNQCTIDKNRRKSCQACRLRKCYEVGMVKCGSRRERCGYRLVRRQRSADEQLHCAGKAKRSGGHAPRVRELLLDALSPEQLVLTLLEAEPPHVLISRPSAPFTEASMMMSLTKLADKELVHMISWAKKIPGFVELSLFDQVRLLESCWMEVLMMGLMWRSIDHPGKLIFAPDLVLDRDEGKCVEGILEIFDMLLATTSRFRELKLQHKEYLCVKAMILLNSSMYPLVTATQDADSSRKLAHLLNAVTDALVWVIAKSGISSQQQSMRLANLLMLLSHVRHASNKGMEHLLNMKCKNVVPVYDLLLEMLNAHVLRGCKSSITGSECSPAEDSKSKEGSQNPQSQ
ERa SRC1 pot – enhancers of ERα–SRC-1 coactivator binding, primary screen, biochemical, TR-FRET, ERα LBD, low estradiol; coactivator binding (% of control), % at 25.6 µM; 86,000 compounds, 1.3% hits; TR-FRET ERalpha-LBD/SRC-Cy5 coactivator binding, 2 h; 100 = basal binding, no effect; Estrogen receptor (Homo sapiens), P03372; in the data active means activity above about 200%;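 further: binding measured in presence of low estradiol as agonist stimulus; 0% = peptide alone without receptor and 100% = receptor with peptide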
Lung fibro prol – antiproliferative effect on LL 47 fibroblasts – human, LL 47 cells, CellTiter-Glo luminescence, primary screen; 85,000 compounds, 1.1% hits; AID 719, 2007; LL 47 human lung fibroblast viability, ATP luminescence; stronger effect = lower value; viability, % at 10 µM;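 active means viability at or below 50% in the single dose screen; inactive means viability above 50%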;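 further: compound exposure lasted 72 h before the ATP readout; 100% = median luminescence of untreated cell-only wells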
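Assay system: human lung fibroblast line LL 47, low passage. Input: 1,150 fibroblasts seeded per well. Times: overnight cell rest, 72 h compound treatment at 37 °C. Evaluation: % viability of median cell-only signal. Technique: luminescent ATP detection, CellTiter-Glo. Control set: cell-only wells, no compound.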
H69AR growth 86K – proliferation blockers of H69AR lung cancer cells, primary screen, cell-based, human, 86K library; viability, % at 10 µM; H69AR lung tumor viability, ATP luminescence, 72 h; stronger effect = lower value; 85,000 compounds, 6% hits;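 active means viability at or below 40%; inactive means viability above 40%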;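 further: multidrug resistant small cell line overexpressing MRP-1 efflux transporter; 100% = mean luminescence of untreated control wells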
HUVEC prolif 384 – inhibitors of HUVEC proliferation, primary screen, cell-based, 384-well | 86,000 compounds, 1.1% hits | viability, % at 10 µM (by protocol) | CellTiter-Glo luminescence, 72 h; stronger effect = lower value;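 active means viability at or below 30%; inactive means viability above 30%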;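 further: 100% = median luminescence of DMSO-only cell control wells on each plate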
ERa SRC1 inh – ERα–SRC-1 coactivator interaction inhibitors, primary screen, biochemical, TR-FRET, ERα LBD, estradiol-bound. Estrogen receptor (Homo sapiens), P03372. TR-FRET ER-alpha LBD / SRC-1 peptide. inhibition, % at 25.6 µM. 86,000 compounds, 1.7% hits; in the data active means inhibition above about 50%;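 further: 0% = receptor plus peptide control and 100% = peptide only without receptor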
The depositor's hits bear a star; [ ] = remark or other dose. Only some compounds are listed: those with a hit (about 9.2% of all), similar ones and a draw of the others.

CC1=C(C(=O)Nc2ccccc2)C(c2sccc2C)n2nnnc2N1 (configuration not stated) was read as ERb SRC1 inh 2, ERa SRC1 pot 91, Lung fibro prol 94, H69AR growth 86K 79, HUVEC prolif 384 87 and ERa SRC1 inh 3.
`CCCC(=O)NC(c1ccco1)c1cc(Cl)c2cccnc2c1O` (configuration not stated) gave ERb SRC1 inh 9, ERa SRC1 pot 99, Lung fibro prol 3.1*, H69AR growth 86K 0.9*, HUVEC prolif 384 12* and ERa SRC1 inh 3.
`CCC1(C)Cc2c(sc3c2c(=O)n(C)c2nnc(SCC(=O)c4ccccc4)n32)CO1` (configuration not stated) gave ERb SRC1 inh 4, ERa SRC1 pot 101, Lung fibro prol 35*, H69AR growth 86K 4.2*, HUVEC prolif 384 83 and ERa SRC1 inh 9.
Screening CCN(CC)CCN(Cc1cc2cc3c(cc2[nH]c1=O)OCCO3)C(=O)NC1CCCCC1 returned ERb SRC1 inh 1, ERa SRC1 pot 106, Lung fibro prol 93, H69AR growth 86K 35*, HUVEC prolif 384 89 and ERa SRC1 inh 2.
For CC(C)(C)c1ccc(C(=O)Nc2ccc(NC(=O)c3ccco3)cc2)cc1 the results were ERb SRC1 inh 16, ERa SRC1 pot 112, Lung fibro prol 28*, H69AR growth 86K 33*, HUVEC prolif 384 43 and ERa SRC1 inh 17.
For CCSc1nc2c(cnn2-c2ccc(C)c(C)c2)c(=O)[nH]1 the results were ERb SRC1 inh 65*[fluorescence artefact?], ERa SRC1 pot 239*[fluorescence artefact?], Lung fibro prol 92, H69AR growth 86K 79, HUVEC prolif 384 81 and ERa SRC1 inh 70*[fluorescence artefact?].
CCN(CC)C(=S)Sc1c(-c2ccccc2)c2cc(Cl)ccc2[nH]c1=O was read as ERb SRC1 inh 2, ERa SRC1 pot 44, Lung fibro prol 91, H69AR growth 86K 73, HUVEC prolif 384 79 and ERa SRC1 inh 10.
For Cc1nn2c(=O)nc3sc4c(c3c2[nH]c1=O)CCCC4 the results were ERb SRC1 inh -3, ERa SRC1 pot 120, Lung fibro prol 91, H69AR growth 86K 111, HUVEC prolif 384 95 and ERa SRC1 inh 4.
Cc1cc(C(=O)Nc2nnc(C3CCCCC3)s2)cs1 was read as ERb SRC1 inh -4, ERa SRC1 pot 111, Lung fibro prol 101, H69AR growth 86K 88, HUVEC prolif 384 103 and ERa SRC1 inh 3.
For Cc1nn(-c2ccccc2)c(C)c1C(=O)OC/C(O)=C(\C#N)c1nc2ccccc2[nH]1 the results were ERb SRC1 inh 23, ERa SRC1 pot 60, Lung fibro prol 107, H69AR growth 86K 80, HUVEC prolif 384 86 and ERa SRC1 inh 56*[fluorescence artefact?].
CC(C)CCOc1ccc(C(=O)CCNC(C)C(=O)O)cc1 (configuration not stated) was read as ERb SRC1 inh 0, ERa SRC1 pot 100, Lung fibro prol 89, H69AR growth 86K 81, HUVEC prolif 384 92 and ERa SRC1 inh 10.
For CCN(CC)S(=O)(=O)c1ccc2oc(C(=O)O)c(C)c2c1 the results were ERb SRC1 inh -1, ERa SRC1 pot 132, Lung fibro prol 90, H69AR growth 86K 97, HUVEC prolif 384 99 and ERa SRC1 inh -3.
For CCCCN(C)S(=O)(=O)c1cc(Br)cc2c1N(C(=O)C1CC1)CC2 the results were ERb SRC1 inh 0, ERa SRC1 pot 93, Lung fibro prol 92, H69AR growth 86K 31*, HUVEC prolif 384 77 and ERa SRC1 inh 4.
For Cn1c(=O)cc(SCC(=O)NCC2COc3ccccc3O2)c2ccccc21 (configuration not stated) the results were ERb SRC1 inh -2, ERa SRC1 pot 119, Lung fibro prol 40*, H69AR growth 86K 83, HUVEC prolif 384 102 and ERa SRC1 inh -2.
`Cc1nc(NCCCn2ccnc2)c2ccccc2n1` gave ERb SRC1 inh 5, ERa SRC1 pot 92, Lung fibro prol 92, H69AR growth 86K 97, HUVEC prolif 384 97 and ERa SRC1 inh 0.
For O=c1c(C(c2ccccc2)c2c(O)sc3ccccc3c2=O)c(O)sc2ccccc12 the results were ERb SRC1 inh 29, ERa SRC1 pot 119, Lung fibro prol 89, H69AR growth 86K 36*, HUVEC prolif 384 67 and ERa SRC1 inh 81*[fluorescence artefact?].
Cc1cc2c(cc1C)N(C(=O)CSc1nncn1C)C(C)(C)c1ssc(=S)c1-2 was read as ERb SRC1 inh -25, ERa SRC1 pot 78, Lung fibro prol 98, H69AR growth 86K 70, HUVEC prolif 384 95 and ERa SRC1 inh -23.
For Cn1c(=O)oc2cc(S(=O)(=O)N3CCCC(C(=O)NC4CCCc5ccccc54)C3)ccc21 (configuration not stated) the results were ERb SRC1 inh 51*[fluorescence artefact?], ERa SRC1 pot 80, Lung fibro prol 82, H69AR growth 86K 61, HUVEC prolif 384 93 and ERa SRC1 inh 16.
Screening C#CCOC(=O)c1ccccc1C(=O)n1nnc2ccccc21 returned ERb SRC1 inh -3, ERa SRC1 pot 127, Lung fibro prol 97, H69AR growth 86K 38*, HUVEC prolif 384 89 and ERa SRC1 inh -1.
For COc1ccc(-c2nnc(SCC(=O)Nc3sc4c(c3C#N)CCCC4)n2-c2ccccc2)cc1 the results were ERb SRC1 inh 6, ERa SRC1 pot 230*[fluorescence artefact?], Lung fibro prol 27*, H69AR growth 86K 2.3*, HUVEC prolif 384 3.7* and ERa SRC1 inh 5.
`CCOC(=O)C1=C(Cn2cnc3ccccc32)NC(=O)NC1c1ccc(OC)cc1` (configuration not stated) gave ERb SRC1 inh -1, ERa SRC1 pot 100, Lung fibro prol 99, H69AR growth 86K 105, HUVEC prolif 384 100 and ERa SRC1 inh -4.
For O=C1c2ccsc2SCCN1Cc1c(Cl)cccc1Cl the results were ERb SRC1 inh -13, ERa SRC1 pot 108, Lung fibro prol 93, H69AR growth 86K 95, HUVEC prolif 384 79 and ERa SRC1 inh 1.
CC(=O)Oc1ccc2c(c1)cc(C)n2C was read as ERb SRC1 inh -5, ERa SRC1 pot 107, Lung fibro prol 93, H69AR growth 86K 79, HUVEC prolif 384 85 and ERa SRC1 inh -7.

Bioassay records deposited in PubChem BioAssay by several laboratories.
